# Laboratory results reported in ChEMBL document CHEMBL4765352, “Discovery of AdipoRon analogues as novel AMPK activators without inhibiting mitochondrial complex I” (Eur J Med Chem, 2020).
# The source made the active and inactive calls. No cut-off for these calls is given here.
# Columns and labels:
# [1] = Induction of glucose consumption in mouse C2C12 cells at 10 uM measured after 12 hrs by glucose oxidase method (reference value: 100 %); assay type: functional
# Outline: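 Differentiated C2C12 myotubes were switched to DMEM containing 2.75 g/L glucose and treated for 12 h at 37 °C, with cell-free blank wells as reference. Glucose left in the medium was measured by the GOD-POD method at 570 nm. Consumption was derived by subtraction and expressed as percentage of the DMSO group.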
# C2C12 = experiment: Activation of AMPK in mouse C2C12 cells assessed as increase in AMPK phosphorylation at Thr172 residue at 10 uM measured after 2 hrs by Western blot analysis; assay type: cell-based; conditions: filed as activator
# Outline: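 C2C12 myoblasts differentiated in DMEM with 2% horse serum for 5-7 days until myotubes formed. Treated for 2 h, either at 10 μM or across a concentration range, or at 10 μM over a time course. RIPA lysates (~30 µg protein) blotted for p-AMPK/AMPK and p-ACC/ACC, detected by ECL. The p-AMPK/AMPK ratio is expressed as fold of the DMSO vehicle.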
# [2] = Metabolic stability in ICR/CD-1 mouse liver microsomes assessed as half life preincubated for 5 mins followed by NADPH addition and measured up to 45 mins by LC/MS analysis; assay type: ADME, Microsome; conditions: time 50 min
# Outline: (§1)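 Compound was preincubated with mouse (ICR/CD-1) or human liver microsomes in potassium phosphate buffer at 37 °C for 5 min, then NADPH was added to start the reaction. Samples were quenched with acetonitrile containing tolbutamide internal standard at 0, 5, 15, 30 and 45 min. Parent compound measured by LC/MS; ketanserin served as control.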
# [3] = Inhibition of bovine heart mitochondrial complex 1 at 5 to 20 uM measured every minute for 2 hrs by microplate reader based assay; assay type: tissue-based, Bos taurus; conditions: cattle, dose 5-20 µM
# Outline: (§2)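 Bovine heart mitochondria in detergent were captured on a complex I antibody-coated plate for 2 h at room temperature. Phospholipids were added, then complex I solution with compound, rotenone control or DMSO. NADH oxidation was followed as the fall in A340, read every minute for at least 2 h at 30 °C.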
# [4] = Metabolic stability in human liver microsomes assessed as compound remaining preincubated for 5 mins followed by NADPH addition and measured up to 45 mins by LC/MS analysis; assay type: ADME, Microsome; conditions: time 50 min, read-out: Stabilty; outline: as §1
# [5] = Metabolic stability in ICR/CD-1 mouse liver microsomes assessed as compound remaining preincubated for 5 mins followed by NADPH addition and measured up to 45 mins by LC/MS analysis; assay type: ADME, Microsome; conditions: time 50 min, read-out: Stabilty; outline: as §1
# [6] = Metabolic stability in human liver microsomes assessed as half life preincubated for 5 mins followed by NADPH addition and measured up to 45 mins by LC/MS analysis; assay type: ADME, Microsome; conditions: time 50 min; outline: as §1
# [7] = Metabolic stability in ICR/CD-1 mouse liver microsomes assessed as intrinsic clearance preincubated for 5 mins followed by NADPH addition and measured up to 45 mins by LC/MS analysis; assay type: ADME, Microsome; conditions: time 50 min, read-out: CLH
# Outline: (§3)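 Compound and liver microsomes in preheated potassium phosphate buffer, held at 37 °C for 5 min. Reaction started with NADPH and stopped at 0, 5, 15, 30 and 45 min with acetonitrile containing tolbutamide internal standard. Samples centrifuged at 6000 rpm for 15 min, supernatant analysed by LC/MS. Ketanserin run as assay control. Performed by a contract lab.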
# [8] = Metabolic stability in human liver microsomes assessed as intrinsic clearance preincubated for 5 mins followed by NADPH addition and measured up to 45 mins by LC/MS analysis; assay type: ADME, Microsome; conditions: time 50 min, read-out: CLH; outline: as §3
# Mus musculus [9] = experiment: Hypoglycemic activity in 6 hrs fasted normal lean C57BL/6 mouse assessed as improved glucose tolerance at 10 mg/kg, ig pretreated for 2 hrs followed by glucose challenge and measured up to 90 mins post glucose challenge starting from 120 mins prior to compound treatment by IPGTT; assay type: functional, organism-based; conditions: time 210.0 min
# A549 = experiment: Activation of AMPK in human A549 cells harboring mutant LKB1; assay type: cell-based; conditions: filed as activator
# Mus musculus [10] = experiment: Activation of AMPK in normal lean C57BL/6 mouse assessed as increase in phosphorylated ACC level in skeletal muscle at 100 mg/kg, ig administered for 4 weeks by Western blot analysis; assay type: functional, organism-based; conditions: Skeletal muscle tissue
# Outline: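 Male C57BL/6 mice, 9 weeks old, dosed intragastrically once daily for 4 weeks alongside vehicle controls. Heart and skeletal muscle were homogenized in RIPA buffer with protease/phosphatase inhibitors and centrifuged at 10,600 g for 20 min. About 30 µg protein was blotted for p-AMPK and p-ACC and detected by ECL.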
# [11] = Inhibition of mitochondrial complex 1 in human HepG2 cells assessed as increase in ADP/ATP ratio at 0.5 uM; assay type: cell-based; conditions: hepg2, 0.5 µM
# Outline: (§4)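 HepG2 cells treated with 10 μM or 0.5 μM compound, or DMSO. Cellular ADP:ATP and AMP:ATP ratios were measured. Three replicates, given as mean ± SD and compared by Student's t test.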
# [12] = Inhibition of mitochondrial complex 1 in human HepG2 cells assessed as increase in AMP/ATP ratio at 0.5 uM; assay type: cell-based; conditions: hepg2, 0.5 µM; outline: as §4
# [13] = Inhibition of bovine heart mitochondrial complex 1 at 10 uM measured every minute for 2 hrs by microplate reader based assay; assay type: tissue-based, Bos taurus; conditions: cattle; outline: as §2
# Mus musculus [14] = experiment: Hypoglycemic activity in 6 hrs fasted normal lean C57BL/6 mouse assessed as reduction in blood glucose level at 100 mg/kg, ig pretreated for 2 hrs followed by glucose challenge and measured up to 90 mins post glucose challenge starting from 120 mins prior to […] by IPGTT; assay type: functional, organism-based; conditions: time 210.0 min
# Outline: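 C57BL/6 mice (male, 8-10 weeks, n=6 per group) fasted 6 h, then given compound or vehicle intragastrically. Two hours later, 20% glucose was injected i.p. at 2 g/kg. Tail-vein glucose read by glucometer at -120, 0, 20, 40, 60 and 90 min, and net AUC calculated. Doses were 25, 50 and 100 mg/kg.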
Compound,Activity [1] [%],other results
COc1ccc(COc2ccc(NC(=O)C(C)(C)Oc3ccc(Cl)cc3)cc2)cc1,134.7,–
CC(C)(Oc1ccc(Cl)cc1)C(=O)N1CCC(NC(=O)Nc2ccc(F)c(Cl)c2)CC1,116.7,–
COc1ccc(NC(=O)NC2CCN(C(=O)C(C)(C)Oc3ccc(Cl)cc3)CC2)cc1,134.4,–
Cc1ccc(COc2ccc(NC(=O)C(C)(C)Oc3ccc(Cl)cc3)cc2)cc1,102.2,–
COC(=O)c1ccc(COc2ccc(NC(=O)C(C)(C)Oc3ccc(Cl)cc3)cc2)cc1,124.7,–
CC(C)(Oc1ccc(Cl)cc1)C(=O)N1CCC(NC(=O)Nc2ccccc2)CC1,118,–
CC(C)(Oc1ccc(Cl)cc1)C(=O)Nc1ccc(OCc2ccc(S(C)(=O)=O)cc2)cc1,144.4,Activity (C2C12): Active
CC(C)(Oc1ccc(Cl)cc1)C(=O)Nc1ccc(OCc2ccc(C(F)(F)F)cc2)cc1,156.1,half-life [2]: > 120 min; inhibition (INH) [3]: Active; remaining at 0.75 h [4]: 93%; remaining at 0.75 h [5]: 91%; half-life [6]: > 120 min
O=C(c1ccc(F)cc1)C1CCN(CCn2c(=O)[nH]c3ccccc3c2=O)CC1 [KETANSERIN],–,half-life [2]: 21 min; CLint scaled [7]: 258 mL/min/kg; half-life [6]: 25 min; CLint scaled [8]: 71 mL/min/kg
CC(C)(Oc1ccc(Cl)cc1)C(=O)Nc1ccc(OCc2ccc(Br)cc2)cc1,112.7,–
CC(C)(Oc1ccc(Cl)cc1)C(=O)Nc1ccc(OCc2ccc(Cl)cc2)cc1,129,Activity (C2C12): Active
CC(C)(Oc1ccc(Cl)cc1)C(=O)Nc1ccc(OCc2ccc(C(=O)O)cc2)cc1,116.5,–
CC(C)(Oc1ccc(Cl)cc1)C(=O)N1CCC(NC(=O)Nc2ccccc2C(F)(F)F)CC1,116.1,–
CC(C)(Oc1ccc(Cl)cc1)C(=O)Nc1ccc(OCc2ccc(C(C)(C)C)cc2)cc1,105.3,–
Cc1ccc(NC(=O)NC2CCN(C(=O)C(C)(C)Oc3ccc(Cl)cc3)CC2)cc1,93.7,–
CC(C)(Oc1ccc(Cl)cc1)C(=O)Nc1ccc(OCc2ccc(F)cc2)cc1,107.6,–
CCOC(=O)c1ccc(NC(=O)NC2CCN(C(=O)C(C)(C)Oc3ccc(Cl)cc3)CC2)cc1,126.1,–
O[C@@H]1CO[C@H]2[C@@H]1OC[C@H]2Oc1nc2nc(-c3ccc(-c4ccccc4)cc3)c(Cl)cc2[nH]1,–,Activity (Mus musculus [9]): Active; Activity (A549): Active; Activity (Mus musculus [10]): Active; Activity (C2C12): Active
COc1ccc(C(=O)C2CCN(C(=O)c3ccc(C(=O)NC4CCN(Cc5ccc(C#N)cc5)CC4)cn3)CC2)cc1,–,inhibition (INH) [11]: Active; inhibition (INH) [12]: Active
CC(C)(Oc1ccc(Cl)cc1)C(=O)Nc1ccc(OCc2ccc(OC(F)(F)F)cc2)cc1,133.4,–
CC(C)(Oc1ccc(Cl)cc1)C(=O)N1CCC(NC(=O)Nc2ccc(OC(F)(F)F)cc2)CC1,104.2,–
CC(C)(Oc1ccc(Cl)cc1)C(=O)N1CCC(NC(=O)Nc2ccc([N+](=O)[O-])cc2)CC1,115.4,–
CC(C)(Oc1ccc(Cl)cc1)C(=O)N1CCC(NC(=O)Nc2ccc(C#N)cc2)CC1,116.2,–
CC(C)(Oc1ccc(Cl)cc1)C(=O)N1CCC(NC(=O)Nc2cccc(C(F)(F)F)c2)CC1,91,–
CC(C)(Oc1ccc(Cl)cc1)C(=O)N1CCC(NC(=O)Nc2ccc(C(=O)O)cc2)CC1,117.7,–
CC(C)(Oc1ccc(Cl)cc1)C(=O)N1CCC(NC(=O)Nc2ccc(C(F)(F)F)cc2)CC1,137.2,inhibition (INH) [3]: Not Active; Activity (C2C12): Active
CC(C)(Oc1ccc(Cl)cc1)C(=O)N1CCC(NC(=O)Nc2ccc(Cl)cc2)CC1,104.1,Activity (C2C12): Active
CC(C)(Oc1ccc(Cl)cc1)C(=O)N1CCC(NC(=O)Nc2ccc(Br)cc2)CC1,127.3,–
CC(C)(Oc1ccc(Cl)cc1)C(=O)N1CCC(NC(=O)Nc2ccc(F)cc2)CC1,119.3,Activity (C2C12): Active
O=C(COc1ccc(C(=O)c2ccccc2)cc1)NC1CCN(Cc2ccccc2)CC1,132.4,inhibition (INH) [13]: Active; Activity (Mus musculus [14]): Active; Activity (C2C12): Active
